Holding throughout (format): functional
Experiment [1] concerns Streptococcus pneumoniae. As to the kind of experiment: Antibacterial activity against Streptococcus pneumoniae assessed as percent cumulative susceptible isolates at minimum inhibitory concentration of 32 ug/ml by CLSI broth microdilution method. The arrangement: scale not given: the % may be the effect or the level left. The method, boiled down:
(§1)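 Clinical isolates tested by CLSI broth microdilution using 96-well panels of doubling drug dilutions in cation-adjusted Mueller-Hinton broth with 5% lysed horse blood. MIC was read from these panels. Panel quality control used CLSI ATCC strains, including S. pneumoniae 49619, S. aureus 29213, E. faecalis 29212 and E. coli 25922. Cumulative percentages of isolates were tabulated at each MIC.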
A general note: Dilution methods test growth across graded concentrations, often in twofold steps.

In experiment [2] the test system is Streptococcus pneumoniae. Put plainly: Antibacterial activity against Streptococcus pneumoniae assessed as percent cumulative susceptible isolates at minimum inhibitory concentration of 2 ug/ml by CLSI broth microdilution method. Also noted: scale not given: the % may be the effect or the level left.
Experiment [3] has as its system Staphylococcus epidermidis. As to the kind of experiment: Antibacterial activity against methicillin-susceptible Staphylococcus epidermidis assessed as percent cumulative susceptible isolates at minimum inhibitory concentration of 32 ug/ml by CLSI broth microdilution method. Also noted: scale not given: the % may be the effect or the level left. The method, boiled down: as §1

A further experiment has as its system Enterobacter cloacae. As to the kind of experiment: Antibacterial activity against Enterobacter cloacae assessed as percent cumulative susceptible isolates at minimum inhibitory concentration of 2 ug/ml by CLSI broth microdilution method. Also noted: scale not given: the % may be the effect or the level left.
The test system of experiment [4] is Staphylococcus epidermidis. As to the kind of experiment: Antibacterial activity against methicillin-susceptible Staphylococcus epidermidis assessed as percent cumulative susceptible isolates at minimum inhibitory concentration of 8 ug/ml by CLSI broth microdilution method. The arrangement: scale not given: the % may be the effect or the level left.
For experiment [5], the system named is Enterococcus faecium. As to the kind of experiment: Antibacterial activity against Enterococcus faecium assessed as percent cumulative susceptible isolates at minimum inhibitory concentration of 1 ug/ml by CLSI broth microdilution method. The arrangement: scale not given: the % may be the effect or the level left.
Experiment [6] has as its system Staphylococcus aureus. Put plainly: Antibacterial activity against community-associated methicillin-resistant Staphylococcus aureus assessed as percent cumulative susceptible isolates at minimum inhibitory concentration of 8 ug/ml by CLSI broth microdilution method. The arrangement: scale not given: the % may be the effect or the level left. The method, boiled down:
as §1

In experiment [7] the test system is Proteus mirabilis. As to the kind of experiment: Antibacterial activity against Proteus mirabilis assessed as percent cumulative susceptible isolates at minimum inhibitory concentration of 8 ug/ml by CLSI broth microdilution method. The arrangement: scale not given: the % may be the effect or the level left.
For experiment [8], the system named is Stenotrophomonas maltophilia. As to the kind of experiment: Antibacterial activity against Stenotrophomonas maltophilia assessed as percent cumulative susceptible isolates at minimum inhibitory concentration of 8 ug/ml by CLSI broth microdilution method. The arrangement: scale not given: the % may be the effect or the level left.
For experiment [9], the system named is Streptococcus pneumoniae. As to the kind of experiment: Antibacterial activity against Streptococcus pneumoniae assessed as percent cumulative susceptible isolates at minimum inhibitory concentration of 1 ug/ml by CLSI broth microdilution method. Also noted: scale not given: the % may be the effect or the level left.
For experiment [10], the system named is Staphylococcus aureus. As to the kind of experiment: Antibacterial activity against methicillin-resistant Staphylococcus aureus assessed as percent cumulative susceptible isolates at minimum inhibitory concentration of 4 ug/ml by CLSI broth microdilution method. The arrangement: scale not given: the % may be the effect or the level left.
The test system of a further experiment is Enterococcus faecalis. As to the kind of experiment: Antibacterial activity against Enterococcus faecalis assessed as percent cumulative susceptible isolates at minimum inhibitory concentration of 128 ug/ml by CLSI broth microdilution method. Also noted: scale not given: the % may be the effect or the level left.
For experiment [11], the system named is Staphylococcus aureus. Put plainly: Antibacterial activity against non-levofloxacin susceptible Staphylococcus aureus assessed as percent cumulative susceptible isolates at minimum inhibitory concentration of 8 ug/ml by CLSI broth microdilution method. The arrangement: scale not given: the % may be the effect or the level left.
In experiment [12] the test system is Staphylococcus aureus. As to the kind of experiment: Antibacterial activity against non-levofloxacin susceptible Staphylococcus aureus assessed as percent cumulative susceptible isolates at minimum inhibitory concentration of 4 ug/ml by CLSI broth microdilution method. The arrangement: scale not given: the % may be the effect or the level left.
Experiment [13] has as its system Proteus mirabilis. Put plainly: Antibacterial activity against Proteus mirabilis assessed as percent cumulative susceptible isolates at minimum inhibitory concentration of 0.5 ug/ml by CLSI broth microdilution method. Also noted: scale not given: the % may be the effect or the level left.
For experiment [14], the system named is Proteus mirabilis. As to the kind of experiment: Antibacterial activity against Proteus mirabilis assessed as percent cumulative susceptible isolates at minimum inhibitory concentration of […] by CLSI broth microdilution method. The arrangement: scale not given: the % may be the effect or the level left.
Experiment [15] deals with Staphylococcus aureus. As to the kind of experiment: Antibacterial activity against hospital-associated methicillin-resistant Staphylococcus aureus assessed as percent cumulative susceptible isolates at minimum inhibitory concentration of 0.5 ug/ml by CLSI broth microdilution method. The arrangement: scale not given: the % may be the effect or the level left.
The test system of experiment [16] is Escherichia coli. Put plainly: Antibacterial activity against Escherichia coli assessed as percent cumulative susceptible isolates at minimum inhibitory concentration of 64 ug/ml by CLSI broth microdilution method. Also noted: scale not given: the % may be the effect or the level left.
Experiment [17] concerns Proteus mirabilis. Put plainly: Antibacterial activity against Proteus mirabilis assessed as percent cumulative susceptible isolates at minimum inhibitory concentration of 2 ug/ml by CLSI broth microdilution method. Also noted: scale not given: the % may be the effect or the level left.
Experiment [18] deals with Staphylococcus aureus. Put plainly: Antibacterial activity against non-levofloxacin susceptible Staphylococcus aureus assessed as percent cumulative susceptible isolates at minimum inhibitory concentration of 64 ug/ml by CLSI broth microdilution method. Also noted: scale not given: the % may be the effect or the level left.
Experiment [19] concerns Streptococcus pneumoniae. As to the kind of experiment: Antibacterial activity against Streptococcus pneumoniae assessed as percent cumulative susceptible isolates at minimum inhibitory concentration of […] by CLSI broth microdilution method. The arrangement: scale not given: the % may be the effect or the level left.
Experiment [20] relates to Pseudomonas aeruginosa. Put plainly: Antibacterial activity against Pseudomonas aeruginosa assessed as percent cumulative susceptible isolates at minimum inhibitory concentration of 256 ug/ml by CLSI broth microdilution method. Also noted: scale not given: the % may be the effect or the level left.
For experiment [21], the system named is Staphylococcus aureus. Put plainly: Antibacterial activity against methicillin-resistant Staphylococcus aureus assessed as percent cumulative susceptible isolates at minimum inhibitory concentration of 0.5 ug/ml by CLSI broth microdilution method. Also noted: scale not given: the % may be the effect or the level left.
In experiment [22] the test system is Staphylococcus aureus. Put plainly: Antibacterial activity against community-associated methicillin-resistant Staphylococcus aureus assessed as percent cumulative susceptible isolates at minimum inhibitory concentration of 0.5 ug/ml by CLSI broth microdilution method. The arrangement: scale not given: the % may be the effect or the level left.
Experiment [23] relates to Staphylococcus aureus. As to the kind of experiment: Antibacterial activity against Levofloxacin-susceptible Staphylococcus aureus assessed as percent cumulative susceptible isolates at minimum inhibitory concentration of <=0.008 ug/ml by CLSI broth microdilution method. Also noted: scale not given: the % may be the effect or the level left.
The subject of experiment [24] is Escherichia coli. As to the kind of experiment: Antibacterial activity against Escherichia coli assessed as percent cumulative susceptible isolates at minimum inhibitory concentration of 256 ug/ml by CLSI broth microdilution method. Also noted: scale not given: the % may be the effect or the level left.
Experiment [25] has as its system Enterococcus faecium. Put plainly: Antibacterial activity against Enterococcus faecium by CLSI M7-A7 broth microdilution method.
The subject of experiment [26] is Pseudomonas aeruginosa. As to the kind of experiment: Antibacterial activity against Pseudomonas aeruginosa assessed as percent cumulative susceptible isolates at minimum inhibitory concentration of 128 ug/ml by CLSI broth microdilution method. Also noted: scale not given: the % may be the effect or the level left.
For experiment [27], the system named is Staphylococcus epidermidis. Put plainly: Antibacterial activity against methicillin-resistant Staphylococcus epidermidis assessed as percent cumulative susceptible isolates at minimum inhibitory concentration of […] by CLSI broth microdilution method. The arrangement: scale not given: the % may be the effect or the level left.
Experiment [28] deals with Pseudomonas aeruginosa. Put plainly: Antibacterial activity against Pseudomonas aeruginosa by CLSI M7-A7 broth microdilution method.
Experiment [29] deals with Staphylococcus aureus. Put plainly: Antibacterial activity against hospital-associated methicillin-resistant Staphylococcus aureus assessed as percent cumulative susceptible isolates at minimum inhibitory concentration of 0.06 ug/ml by CLSI broth microdilution method. Also noted: scale not given: the % may be the effect or the level left.
For experiment [30], the system named is Staphylococcus aureus. As to the kind of experiment: Antibacterial activity against community-associated methicillin-resistant Staphylococcus aureus assessed as percent cumulative susceptible isolates at minimum inhibitory concentration of […] by CLSI broth microdilution method. Also noted: scale not given: the % may be the effect or the level left.
In experiment [31] the test system is Staphylococcus aureus. As to the kind of experiment: Antibacterial activity against Levofloxacin-susceptible Staphylococcus aureus assessed as percent cumulative susceptible isolates at minimum inhibitory concentration of […] by CLSI broth microdilution method. The arrangement: scale not given: the % may be the effect or the level left.
Experiment [32] relates to Staphylococcus aureus. Put plainly: Antibacterial activity against hospital-associated methicillin-resistant Staphylococcus aureus assessed as percent cumulative susceptible isolates at minimum inhibitory concentration of 1 ug/ml by CLSI broth microdilution method. The arrangement: scale not given: the % may be the effect or the level left. The method, boiled down:
as §1

Experiment [33] has as its system Enterococcus faecium. Put plainly: Antibacterial activity against Enterococcus faecium assessed as percent cumulative susceptible isolates at minimum inhibitory concentration of 0.06 ug/ml by CLSI broth microdilution method. Also noted: scale not given: the % may be the effect or the level left.
Experiment [34] concerns Streptococcus pneumoniae. As to the kind of experiment: Antibacterial activity against Streptococcus pneumoniae by CLSI M7-A7 broth microdilution method. The method in brief:
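Broth microdilution per CLSI guidelines on clinical isolates, using panels of doubling drug dilutions in cation-adjusted Mueller-Hinton broth with 5% lysed horse blood. MIC read per CLSI, and cumulative percentage of isolates inhibited at each concentration tabulated.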

Each structure is given as a SMILES string. Values after ≈ are worked out from the molar mass of the structure shown. Bounds are passed on as bounds.

As for `C[C@H]1COc2c(N3CCN(C)CC3)c(F)cc3c(=O)c(C(=O)O)cn1c23.C[C@H]1COc2c(N3CCN(C)CC3)c(F)cc3c(=O)c(C(=O)O)cn1c23.O` [LEVOFLOXACIN], the Activity in the experiment on Streptococcus pneumoniae [1] is 100%; in the experiment with Streptococcus pneumoniae [2] it was 99.4%; in experiment [3], 100%; with Enterobacter cloacae, 93.1%; in [4], 76.7%; with Enterococcus faecium [5], 10.5%. In addition, the Activity with Staphylococcus aureus [6] came out at 96%; in the experiment with Proteus mirabilis [7], 97%; in experiment [8], 92.3%; with Streptococcus pneumoniae [9], 96.3%.

For the compound `COc1c(N2C[C@@H](C)C[C@H](N)C2)ccc2c(=O)c(C(=O)O)cn(C3CC3)c12` [NEMONOXACIN], the Activity in the experiment on Staphylococcus aureus [10] came to 65.4%; in the experiment with Enterococcus faecalis, 100%; in the experiment with Staphylococcus aureus [11], 76.2%; in the experiment with Staphylococcus aureus [12], 67.3%; in the experiment on Proteus mirabilis [13], 54.5%; in the experiment on Proteus mirabilis [14] it was 24.2%. The Activity in the experiment on Staphylococcus aureus [15] is on record as 5.1%; with Escherichia coli [16], 98.2%; with Proteus mirabilis [17], 78.8%; in the experiment on Staphylococcus aureus [18] it was 100%; in the experiment with Streptococcus pneumoniae [19] it was 91%; in the experiment with Pseudomonas aeruginosa [20], 99.3%. Further, the Activity in the experiment on Staphylococcus aureus [21] was found to be 24.4%; in the experiment with Staphylococcus aureus [22], 92%; in the experiment on Staphylococcus aureus [23], 5.9%; in the experiment on Escherichia coli [24], 99.7%; in the experiment on Pseudomonas aeruginosa [26], 97.8%; in experiment [27], 33.3%. Besides, the Activity came to 3% with Staphylococcus aureus [29]; 16% in the experiment on Staphylococcus aureus [30]; 33.8% in the experiment on Staphylococcus aureus [31]; 18.2% in the experiment with Staphylococcus aureus [32]; 7.9% with Enterococcus faecium [33]. For the same compound, the figures for the MIC90 in the experiment with Enterococcus faecium [25], in the experiment with Pseudomonas aeruginosa [28] and against Streptococcus pneumoniae [34] were 128 µg/mL (≈ 345 µM), at least 8 µg/mL and 0.015 µg/mL (≈ 0.0404 µM), respectively.

The MIC90 is an inhibitory concentration at the 90% level, which refers to growth in some studies and to a panel of isolates in others.
